Experimental data collected from several papers.
Lines come from different studies, so protocols differ. pIC50: −log10 of the molar value.
Target: Prostaglandin G/H synthase 1 (PTGS1, Ovis aries, UniProt P05979)
Observed: enzyme activity
Action: inhibitor
One construct used (P05979 25-600): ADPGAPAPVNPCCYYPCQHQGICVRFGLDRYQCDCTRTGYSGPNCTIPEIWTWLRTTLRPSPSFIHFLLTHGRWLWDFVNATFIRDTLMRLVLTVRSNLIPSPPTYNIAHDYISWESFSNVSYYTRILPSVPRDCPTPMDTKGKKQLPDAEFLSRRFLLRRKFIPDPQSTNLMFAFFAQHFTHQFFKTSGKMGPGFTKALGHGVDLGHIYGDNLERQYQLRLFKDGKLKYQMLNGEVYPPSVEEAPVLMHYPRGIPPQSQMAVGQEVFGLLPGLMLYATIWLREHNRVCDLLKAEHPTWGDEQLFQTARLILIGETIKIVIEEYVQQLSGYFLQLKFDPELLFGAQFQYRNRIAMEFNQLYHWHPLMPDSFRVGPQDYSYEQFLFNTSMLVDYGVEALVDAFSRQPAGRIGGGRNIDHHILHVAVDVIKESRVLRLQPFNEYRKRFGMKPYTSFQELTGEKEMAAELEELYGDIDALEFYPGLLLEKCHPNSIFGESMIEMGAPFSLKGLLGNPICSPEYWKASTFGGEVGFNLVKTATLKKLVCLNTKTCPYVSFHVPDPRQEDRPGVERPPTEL

SMILES | method | pIC50
O=[N+]([O-])c1ccc(-c2ccccc2F)cc1 | absorbance | 5.00
CSc1ccc(/C=C2\C=C(CC(=O)NS(=O)(=O)C(F)(F)F)c3cc(F)ccc32)cc1 | – | 6.00 to 6.15
CS(=O)(=O)c1ccc(-c2nc3ccccn3c2Nc2ccc(Cl)cc2)cc1 | fluorescence | 4.46
COc1ccccc1-c1ccc(F)c(OC(F)(F)F)c1 | absorbance | 4.97
Cc1ccc(-c2nc3ccccc3s2)c(-c2ccc(S(C)(=O)=O)cc2)c1 | absorbance | < 4.00
COc1ccc(F)c(-c2ccccc2OC)c1 | absorbance | 5.08
Cc1cccn2c(Nc3ccc(F)cc3)c(-c3ccc(S(C)(=O)=O)cc3)nc12 | fluorescence | 4.50
Cc1ccc(-c2nn(-c3ccc(S(C)(=O)=O)cc3)cc2/C=N\N=c2/[nH]c(-c3ccc([N+](=O)[O-])cc3)cs2)cc1 | – | 4.30
Cc1cccn2c(Nc3ccccc3)c(-c3ccc(S(C)(=O)=O)cc3)nc12 | fluorescence | 4.45
CC(C)Cc1ccc(-c2nn(-c3ccc(S(C)(=O)=O)cc3)cc2/C=N/N=c2\[nH]c(-c3ccc(Br)cc3)cs2)cc1 | – | 4.56
CSc1ccc(/C=C2\C=C(CC(=O)NS(=O)(=O)c3ccc(Cl)s3)c3cc(F)ccc32)cc1 | – | 5.70
CS(=O)(=O)c1ccc(-c2ncc(Cl)cc2-c2nc3ccccc3s2)cc1 | absorbance | < 4.00
COc1ccc(-c2nn(-c3ccc(S(C)(=O)=O)cc3)cc2/C=N/N=c2\[nH]c(-c3ccc(Br)cc3)cs2)cc1 | – | 4.20
NS(=O)(=O)c1ccc(-c2ncc(Cl)cc2-c2nc3ccccc3s2)cc1 | absorbance | < 4.00
Cc1cccn2c(Nc3ccc(Cl)cc3)c(-c3ccc(S(C)(=O)=O)cc3)nc12 | fluorescence | 4.53
COc1ccc(-c2nn(-c3ccc(S(C)(=O)=O)cc3)cc2C=N/N=c2\[nH]c(-c3ccc([N+](=O)[O-])cc3)cs2)cc1 | – | 4.63
COc1ccc(Nc2c(-c3ccc(S(C)(=O)=O)cc3)nc3ccccn23)cc1 | fluorescence | 4.78
Cc1ccc(/C=C2\C=C(CC(=O)O)c3cc(F)ccc32)cc1 | – | 5.49
O=[N+]([O-])c1cccc(-c2ccccc2F)c1F | absorbance | 4.99
C[C@@H]1O[C@@H](OC[C@H]2O[C@@H](Oc3c(-c4ccc(O)cc4)oc4cc(O)cc(O)c4c3=O)[C@H](O[C@@H]3O[C@H](CO)[C@@H](O)[C@H](O)[C@H]3O)[C@@H](O)[C@@H]2O)[C@H](O)[C@H](O)[C@H]1O | absorbance | 4.89
CS(=O)(=O)c1ccc(-c2nc3ccccn3c2Nc2ccc(F)cc2)cc1 | fluorescence | 4.62
CS(=O)(=O)c1ccc(-n2cc(/C=N/N=c3\[nH]c(-c4ccc([N+](=O)[O-])cc4)cs3)c(-c3ccc(Br)cc3)n2)cc1 | – | 4.61
Cc1ccc(Nc2c(-c3ccc(S(C)(=O)=O)cc3)nc3cccc(C)n23)cc1 | fluorescence | 4.71
Fc1ccc(-c2ccccc2F)cc1OC(F)(F)F | absorbance | 4.96
